Measured values from ChEMBL document CHEMBL4033714, “Discovery of BI 135585, an in vivo efficacious oxazinanone-based 11β hydroxysteroid dehydrogenase type 1 inhibitor” (Bioorg Med Chem, 2017).
≈ marks a conversion by molar mass, not a printed value.

Columns and labels:
[1] = biological target: Cytochrome P450 2D6 (Homo sapiens, UniProt P10635); experiment: Inhibition of CYP2D6 (unknown origin); format: ADME
[2] = system: Cynomolgus monkey; experiment: Dose normalized AUC in iv dosed cynomolgus monkey; format: ADME, organism-based, Macaca fascicularis; details: in vivo
[3] = Half life in rat liver microsomes; format: ADME, microsome
[4] = biological target: CYP3A4 (Homo sapiens, UniProt P08684); experiment: Inhibition of recombinant CYP3A4 (unknown origin); format: ADME; details: recombinant CYP3A4
Chain of CYP3A4 (P08684 whole entry): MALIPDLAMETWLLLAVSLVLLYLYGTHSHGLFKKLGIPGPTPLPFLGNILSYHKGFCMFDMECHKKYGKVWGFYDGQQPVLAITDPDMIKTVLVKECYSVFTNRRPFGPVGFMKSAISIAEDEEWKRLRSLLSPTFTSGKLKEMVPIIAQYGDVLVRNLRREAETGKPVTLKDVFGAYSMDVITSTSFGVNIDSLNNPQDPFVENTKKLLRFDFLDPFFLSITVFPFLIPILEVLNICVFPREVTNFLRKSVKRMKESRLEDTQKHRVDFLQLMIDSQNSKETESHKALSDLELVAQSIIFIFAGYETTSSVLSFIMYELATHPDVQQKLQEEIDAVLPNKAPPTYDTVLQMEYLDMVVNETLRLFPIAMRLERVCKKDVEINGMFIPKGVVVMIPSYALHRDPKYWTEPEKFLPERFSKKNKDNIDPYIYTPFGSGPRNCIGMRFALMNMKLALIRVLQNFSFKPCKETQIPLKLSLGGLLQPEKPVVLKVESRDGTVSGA

[5] = Aqueous solubility of the compound; format: physicochemical; details: aqueous medium; read-out: solubility
In short: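 Solubility measured in water, with each compound tested as amorphous material.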

[6] = Half life in human liver microsomes; format: ADME, microsome
[7] = biological target: Voltage-gated inwardly rectifying potassium channel KCNH2 (Homo sapiens, UniProt Q12809); experiment: Inhibition of human ERG
Chain of Voltage-gated inwardly rectifying potassium channel KCNH2 (Q12809 whole entry): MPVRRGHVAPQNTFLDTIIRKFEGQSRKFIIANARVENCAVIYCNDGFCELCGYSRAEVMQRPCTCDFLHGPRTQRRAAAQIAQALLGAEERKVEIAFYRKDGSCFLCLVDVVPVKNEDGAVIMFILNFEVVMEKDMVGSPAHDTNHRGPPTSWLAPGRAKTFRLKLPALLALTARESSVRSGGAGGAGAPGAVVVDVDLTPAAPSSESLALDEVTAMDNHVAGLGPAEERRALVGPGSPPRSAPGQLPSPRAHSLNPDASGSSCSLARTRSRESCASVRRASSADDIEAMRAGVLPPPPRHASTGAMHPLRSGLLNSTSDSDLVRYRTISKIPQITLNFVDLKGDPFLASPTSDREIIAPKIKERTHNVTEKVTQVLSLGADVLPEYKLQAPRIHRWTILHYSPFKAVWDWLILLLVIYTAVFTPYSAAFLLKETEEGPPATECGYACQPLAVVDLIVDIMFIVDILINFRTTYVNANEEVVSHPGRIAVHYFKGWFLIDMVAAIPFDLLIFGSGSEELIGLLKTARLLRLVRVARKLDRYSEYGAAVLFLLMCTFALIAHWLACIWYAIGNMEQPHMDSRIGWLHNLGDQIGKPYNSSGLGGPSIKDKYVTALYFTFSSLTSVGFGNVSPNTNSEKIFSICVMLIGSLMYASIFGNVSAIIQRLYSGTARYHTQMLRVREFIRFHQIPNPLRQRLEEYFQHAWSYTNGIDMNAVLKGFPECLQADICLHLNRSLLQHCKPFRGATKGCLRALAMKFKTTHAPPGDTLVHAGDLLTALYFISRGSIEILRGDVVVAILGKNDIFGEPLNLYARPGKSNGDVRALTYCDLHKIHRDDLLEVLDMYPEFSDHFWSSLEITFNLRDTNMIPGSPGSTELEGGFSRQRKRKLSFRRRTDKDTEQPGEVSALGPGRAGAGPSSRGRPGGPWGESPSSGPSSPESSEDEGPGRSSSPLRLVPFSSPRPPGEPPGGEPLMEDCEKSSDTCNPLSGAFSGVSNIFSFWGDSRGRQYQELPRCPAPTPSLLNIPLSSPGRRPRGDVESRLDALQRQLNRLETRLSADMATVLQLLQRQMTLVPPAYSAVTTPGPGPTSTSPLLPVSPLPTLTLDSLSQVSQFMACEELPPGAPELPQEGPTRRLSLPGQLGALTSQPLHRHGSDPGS

[8] = biological target: CYP2C9 (Homo sapiens, UniProt P11712); experiment: Inhibition of CYP2C9 (unknown origin); format: ADME
Chain of CYP2C9 (P11712 whole entry): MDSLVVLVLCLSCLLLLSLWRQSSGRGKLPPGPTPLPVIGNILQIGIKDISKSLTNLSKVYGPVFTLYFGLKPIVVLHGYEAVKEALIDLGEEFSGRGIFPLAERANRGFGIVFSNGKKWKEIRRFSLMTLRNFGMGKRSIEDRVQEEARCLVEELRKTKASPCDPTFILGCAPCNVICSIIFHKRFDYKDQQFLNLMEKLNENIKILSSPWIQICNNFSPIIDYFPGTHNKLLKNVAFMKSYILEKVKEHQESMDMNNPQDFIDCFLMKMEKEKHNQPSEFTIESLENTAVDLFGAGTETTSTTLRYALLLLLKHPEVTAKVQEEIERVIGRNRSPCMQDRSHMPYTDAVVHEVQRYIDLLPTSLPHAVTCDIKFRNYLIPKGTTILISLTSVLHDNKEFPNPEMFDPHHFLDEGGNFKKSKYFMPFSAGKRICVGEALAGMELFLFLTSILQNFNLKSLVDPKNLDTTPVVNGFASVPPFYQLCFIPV

[9] = Half life in cynomolgus monkey liver microsomes; format: ADME, Macaca fascicularis, microsome
[10] = biological target: hERG (Homo sapiens, UniProt Q12809); experiment: Inhibition of human ERG at 10 uM by patch clamp assay relative to control
Chain of hERG (Q12809 whole entry): as the sequence (Q12809 whole entry) above

[11] = Mean residence time in iv dosed cynomolgus monkey; format: ADME, organism-based, Macaca fascicularis; details: in vivo
[12] = Clearance in iv dosed cynomolgus monkey; format: ADME, organism-based, Macaca fascicularis; details: in vivo
[13] = Volume of distribution at steady state in iv dosed cynomolgus monkey; format: ADME, organism-based, Macaca fascicularis; details: in vivo, read-out: Vdss
[14] = Mean residence time in po dosed cynomolgus monkey; format: ADME, organism-based, Macaca fascicularis; details: in vivo
[15] = Oral bioavailability in cynomolgus monkey; format: ADME, organism-based, Macaca fascicularis; details: in vivo
[16] = biological target: T1, 11-beta-hydroxysteroid dehydrogenase type 2 (Homo sapiens, UniProt P80365); experiment: Inhibition of 11beta-HSD2 (unknown origin)
T1 sequence (P80365 whole entry): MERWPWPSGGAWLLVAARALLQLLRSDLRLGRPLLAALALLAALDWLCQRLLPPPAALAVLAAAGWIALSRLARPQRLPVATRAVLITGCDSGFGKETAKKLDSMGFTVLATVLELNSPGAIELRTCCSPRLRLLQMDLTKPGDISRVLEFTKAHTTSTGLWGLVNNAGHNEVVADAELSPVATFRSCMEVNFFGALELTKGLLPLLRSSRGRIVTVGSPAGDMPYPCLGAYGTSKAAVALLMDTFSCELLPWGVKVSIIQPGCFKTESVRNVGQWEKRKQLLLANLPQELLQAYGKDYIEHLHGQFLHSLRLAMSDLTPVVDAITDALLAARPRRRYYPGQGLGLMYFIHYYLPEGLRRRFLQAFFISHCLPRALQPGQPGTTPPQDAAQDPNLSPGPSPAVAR

[17] = biological target: T2, 3 beta-hydroxysteroid dehydrogenase/Delta 5-->4-isomerase type 2 (Homo sapiens, UniProt P26439); experiment: Inhibition of 3beta-HSD2 (unknown origin)
T2 sequence (P26439 whole entry): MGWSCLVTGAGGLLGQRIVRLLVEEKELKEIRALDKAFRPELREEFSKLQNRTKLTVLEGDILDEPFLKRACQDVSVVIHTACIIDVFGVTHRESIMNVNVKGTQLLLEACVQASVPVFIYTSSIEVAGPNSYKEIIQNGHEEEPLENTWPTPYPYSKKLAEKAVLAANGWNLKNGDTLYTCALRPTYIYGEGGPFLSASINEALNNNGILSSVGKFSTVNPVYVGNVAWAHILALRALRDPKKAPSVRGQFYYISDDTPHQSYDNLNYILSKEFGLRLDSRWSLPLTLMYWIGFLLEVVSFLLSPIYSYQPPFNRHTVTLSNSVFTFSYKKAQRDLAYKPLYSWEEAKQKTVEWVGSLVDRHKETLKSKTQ

[18] = biological target: T3, 17-beta-hydroxysteroid dehydrogenase type 1 (Homo sapiens, UniProt P14061); experiment: Inhibition of 17beta-HSD1 (unknown origin)
T3 sequence (P14061 whole entry): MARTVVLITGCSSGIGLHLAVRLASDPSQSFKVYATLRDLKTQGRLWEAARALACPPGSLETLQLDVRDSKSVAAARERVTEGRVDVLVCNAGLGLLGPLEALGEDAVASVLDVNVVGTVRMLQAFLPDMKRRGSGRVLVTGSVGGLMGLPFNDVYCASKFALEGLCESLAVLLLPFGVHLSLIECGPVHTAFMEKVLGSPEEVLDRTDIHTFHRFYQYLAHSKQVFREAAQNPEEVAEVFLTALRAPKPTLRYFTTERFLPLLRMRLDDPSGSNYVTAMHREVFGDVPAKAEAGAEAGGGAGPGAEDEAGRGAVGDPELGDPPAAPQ

[19] = biological target: T4, Nuclear receptor subfamily 1 group I member 2 (Homo sapiens, UniProt O75469); experiment: Inhibition of PXR (unknown origin); format: ADME
T4 sequence (O75469 whole entry): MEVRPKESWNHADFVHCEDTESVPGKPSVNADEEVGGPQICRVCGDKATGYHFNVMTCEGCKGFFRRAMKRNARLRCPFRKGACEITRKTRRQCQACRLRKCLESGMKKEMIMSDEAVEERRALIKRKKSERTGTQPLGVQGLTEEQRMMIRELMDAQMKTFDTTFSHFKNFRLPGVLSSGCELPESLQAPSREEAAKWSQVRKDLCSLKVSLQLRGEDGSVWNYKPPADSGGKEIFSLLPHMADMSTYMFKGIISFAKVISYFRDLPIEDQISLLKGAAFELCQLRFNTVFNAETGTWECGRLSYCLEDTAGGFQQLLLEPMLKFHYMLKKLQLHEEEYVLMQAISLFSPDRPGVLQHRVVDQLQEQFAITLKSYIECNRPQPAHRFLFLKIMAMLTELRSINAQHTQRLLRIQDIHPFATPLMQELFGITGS

[20] = Partition coefficient, log P of the compound; format: physicochemical; details: octanol/water
[21] = Protein binding in human plasma; format: ADME, cell-free; details: read-out: PPB (converted)
[22] = system: Cynomolgus monkey; experiment: In-vivo inhibition of 11beta-HSD1 in cynomolgus monkey perirenal adipose tissue assessed as reduction in cortisol level at 1 mg/kg, po using [2H]-cortisone as substrate after 22 hrs by HPLC analysis relative to control; format: functional; details: Macaca fascicularis
In short: (§1)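 Cynomolgus monkeys were dosed orally. Perirenal and abdominal subcutaneous adipose tissue was then taken, and cortisone-to-cortisol conversion was measured ex vivo. Reduction in cortisol is expressed relative to vehicle-treated animals.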

[23] = system: Cynomolgus monkey; experiment: In-vivo inhibition of 11beta-HSD1 in cynomolgus monkey perirenal adipose tissue assessed as reduction in cortisol level at 3 mg/kg, po using [2H]-cortisone as substrate after 22 hrs by HPLC analysis relative to control; format: functional; details: Macaca fascicularis; in short: as §1
[24] = system: Cynomolgus monkey; experiment: In-vivo inhibition of 11beta-HSD1 in cynomolgus monkey abdominal subcutaneous adipose tissue assessed as reduction in cortisol level at 1 mg/kg, po using [2H]-cortisone as substrate after 22 hrs by HPLC analysis relative to control; format: functional; details: Macaca fascicularis; in short: as §1
[25] = system: Cynomolgus monkey; experiment: In-vivo inhibition of 11beta-HSD1 in cynomolgus monkey abdominal subcutaneous adipose tissue assessed as reduction in cortisol level at 3 mg/kg, po using [2H]-cortisone as substrate after 22 hrs by HPLC analysis relative to control; format: functional; details: Macaca fascicularis; in short: as §1

Chain of Cytochrome P450 2D6 (P10635 whole entry): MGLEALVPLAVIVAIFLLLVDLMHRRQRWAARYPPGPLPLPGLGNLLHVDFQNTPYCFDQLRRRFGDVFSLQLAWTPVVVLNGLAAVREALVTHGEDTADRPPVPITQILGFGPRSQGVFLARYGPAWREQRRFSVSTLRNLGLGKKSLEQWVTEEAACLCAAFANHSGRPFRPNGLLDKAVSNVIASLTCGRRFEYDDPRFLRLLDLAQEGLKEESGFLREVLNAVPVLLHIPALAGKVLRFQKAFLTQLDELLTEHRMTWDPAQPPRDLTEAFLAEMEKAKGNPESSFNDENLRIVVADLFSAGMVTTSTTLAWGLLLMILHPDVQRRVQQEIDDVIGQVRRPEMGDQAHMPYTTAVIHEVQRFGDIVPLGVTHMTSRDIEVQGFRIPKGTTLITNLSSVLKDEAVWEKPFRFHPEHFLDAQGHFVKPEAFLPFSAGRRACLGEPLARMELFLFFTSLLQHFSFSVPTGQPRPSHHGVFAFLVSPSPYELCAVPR

IC50 [1]: > 50 µM
AUC/dose [2]: 2500 nM·h
half-life [3]: > 90 min
IC50 [4]: > 50 µM
solubility [5]: 220 µg/mL (≈ 478 µM)
half-life [6]: > 90 min
IC50 [8]: > 50 µM
half-life [9]: > 90 min
MRT [11]: 5.5 h
clearance [12]: 7.5 mL/min/kg
Vd [13]: 2.5 L/kg
MRT [14]: 8.7 h
bioavailability [15]: 54%
IC50 [16]: > 10 µM
IC50 [17]: > 10 µM
IC50 [18]: > 10 µM
EC50 [19]: > 10 µM
logP [20]: 2.6
fraction unbound [21]: 0.084
Compound: C[C@@H](c1ccc(-c2ccn(C)c(=O)c2)cc1)N1CC[C@](CC(C)(C)O)(c2ccccc2)OC1=O
IC50 [7]: > 100 µM
inhibition at 10 µM [10]: < 10%
inhibition in vivo at 1 mg/kg [22]: 67%
inhibition in vivo at 3 mg/kg [23]: 90%
inhibition in vivo at 1 mg/kg [24]: 67%
inhibition in vivo at 3 mg/kg [25]: 95%
